The record followed here is ChEMBL document CHEMBL1146234, “Synthesis and biological evaluation of N-pyrazolyl-N'-alkyl/benzyl/phenylureas: a new class of potent inhibitors of interleukin 8-induced neutrophil chemotaxis” (J Med Chem, 2007).

The structures appear in SMILES notation. Calls of active or inactive are those of the source. The calls are words filed in the database; no cut-off is given here.

The first experiment has as its system Mus musculus. Nature of the experiment: Monocyte percentage in zymosan-induced Swiss mouse peritoneal fluid at 100 mg/kg, po.
Settings: not given
For `CCOC(=O)c1cnn(CC(O)c2ccccc2)c1NC(=O)Nc1cccc(F)c1` (stereo not given), the % monocytes at 100 mg/kg is 10%.

A further experiment relates to Mus musculus. Nature of the experiment: Granulocyte percentage in zymosan-induced Swiss mouse peritoneal fluid at 100 mg/kg, po.
Settings: not given
Regarding `CCOC(=O)c1cnn(CC(O)c2ccccc2)c1NC(=O)Nc1cccc(F)c1` (stereo not given), the % granulocytes at 100 mg/kg was found to be 62%.

Another experiment concerns Mus musculus. Nature of the experiment: Inhibition of peritoneal granulocyte count in zymosan-induced Swiss mouse peritoneal fluid at 1 mg/kg, po. Format: functional.
Settings: not given
The method, boiled down: (§1)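 Male Swiss mice (25-30 g), fasted 16 h, n = 8 per group, were dosed orally 1 h before i.p. zymosan (5 mg/mL, 0.2 mL). Dexamethasone 1 mg/kg os served as reference. At 4 h, peritoneal lavage used 3 mL PBS with 3 mM EDTA. Total leukocytes were counted in a Neubauer chamber (Türk 1:100), with differentials by light microscopy. Counts were compared with vehicle by Student's t-test.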
In turn, `C[C@@H]1C[C@H]2[C@@H]3CCC4=CC(=O)C=C[C@]4(C)[C@@]3(F)[C@@H](O)C[C@]2(C)[C@@]1(O)C(=O)CO` [DEXAMETHASONE] registered an inhibition in vivo at 1 mg/kg of 62%.

A further experiment concerns Mus musculus. The experiment can be described thus: Inhibition of peritoneal granulocyte count in zymosan-induced Swiss mouse peritoneal fluid at 100 mg/kg, po.
Settings: not given
Format: functional. The method, boiled down: as §1
Turning to `CCOC(=O)c1cnn(CC(O)c2ccccc2)c1NC(=O)Nc1cccc(F)c1` (stereo not given), the inhibition in vivo at 100 mg/kg amounted to 33%.

For a further experiment, the system named is Mus musculus. The experiment can be described thus: Percentage of granulocytes in zymosan-induced Swiss mouse peritoneal fluid at 1 mg/kg, po.
Settings: not given
`C[C@@H]1C[C@H]2[C@@H]3CCC4=CC(=O)C=C[C@]4(C)[C@@]3(F)[C@@H](O)C[C@]2(C)[C@@]1(O)C(=O)CO` [DEXAMETHASONE]: the % granulocytes at 1 mg/kg was found to be 42%.

The subject of the next experiment is Neutrophil. The experiment can be described thus: Inhibition of IL8-induced neutrophil chemotaxis after 45 mins by Boyden chamber assay. Conditions: Homo sapiens, 0.75 h. Format: functional, cell-based. Put shortly: (§2)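 Leading-front Boyden assay with donor neutrophils. Cells were preincubated 15 min at room temperature ± compound. Then 4 × 10⁵ cells were placed above a 3 µm cellulose ester filter, with IL8 or fMLP below. After 45 min at 37 °C, filters were hematoxylin-stained and the leading-front distance was read at ×400, 5 fields per filter, in duplicate. Net migration = stimulated minus spontaneous. IC₅₀ came from nonlinear regression, ≥3 experiments.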
`CCOC(=O)c1cnn(CC(O)c2ccccc2)c1NC(=O)Nc1cccc(OC)c1` (stereo not given): 1400 nM corresponded to half-maximal inhibition (IC50).

As to `CCOC(=O)c1cnn(CC(O)c2ccccc2)c1NC(=O)Nc1ccc(Br)cc1` (stereo not given), inhibition was half-maximal at 92 nM (IC50).

Regarding `CC(C)NC(=O)Nc1c(C#N)cnn1CC(O)c1ccccc1` (stereo not given), half-maximal inhibition (IC50) required 35 nM.

On to `CCOC(=O)c1cnn(CC(O)c2ccccc2)c1NC(=O)NCc1cccc(F)c1` (stereo not given), for which 318 nM corresponded to half-maximal inhibition (IC50).

`CC(C)NC(=O)Nc1c(C(=O)O)cnn1CC(O)c1ccccc1` (stereo not given): the IC50 – broadly, the concentration that gives 50% inhibition – was found to be 251 nM.

`CCOC(=O)c1cnn(CC(O)c2ccccc2)c1NC(=O)NCc1cccc(Cl)c1` (stereo not given) gave an IC50 of 570 nM.

Consider `N#Cc1cnn(CC(O)c2ccccc2)c1NC(=O)Nc1ccccc1` (stereo not given), for which half-maximal inhibition (IC50) was put at 225 nM.

Take `CCOC(=O)c1cnn(CC(O)c2ccccc2)c1NC(=O)NCc1cccc(Br)c1` (stereo not given): the IC50 was found to be 198 nM.

`CCOC(=O)c1cnn(CC(O)c2ccccc2)c1NC(=O)Nc1cccc(Br)c1` (stereo not given) gave an IC50 of 424 nM.

In turn, `CCOC(=O)c1cnn(CC(O)c2ccccc2)c1NC(=O)Nc1ccc(Cl)cc1` (stereo not given) displayed an IC50 of 345 nM.

Take `CCOC(=O)c1cnn(CC(O)c2ccccc2)c1NC(=O)N1CCN(C)CC1` (stereo not given): the IC50 is 865 nM.

`CCOC(=O)c1cnn(CC(O)c2ccccc2)c1NC(=O)NCc1ccccc1Cl` (stereo not given) showed an IC50 of 1240 nM.

The molecule `CCOC(=O)c1cnn(CC(O)c2ccccc2)c1NC(=O)NCc1ccc(F)cc1` (stereo not given) gave an IC50 of 212 nM.

Take `CCOC(=O)c1cnn(CC(O)c2ccccc2)c1NC(=O)NCc1ccc(Cl)cc1` (stereo not given): the IC50 was found to be 935 nM.

For `CCOC(=O)c1cnn(CC(O)c2ccccc2)c1NC(=O)Nc1cccc(F)c1` (stereo not given), the 50% inhibitory concentration (IC50) was found to be 36 nM.

Another experiment relates to Mus musculus. Nature of the experiment: Inhibition of peritoneal cell count in zymosan-induced Swiss mouse peritoneal fluid at 100 mg/kg, po. Format: functional.
Settings: not given
The method, boiled down: as §1
`CCOC(=O)c1cnn(CC(O)c2ccccc2)c1NC(=O)Nc1cccc(F)c1` (stereo not given) registered an inhibition in vivo at 100 mg/kg of 29%.

Another experiment relates to Mus musculus. Nature of the experiment: Inhibition of peritoneal cell count in zymosan-induced Swiss mouse peritoneal fluid at 1 mg/kg, po. Format: functional. Conditions: read-out: Inhibition. The method, boiled down: as §1
Take `C[C@@H]1C[C@H]2[C@@H]3CCC4=CC(=O)C=C[C@]4(C)[C@@]3(F)[C@@H](O)C[C@]2(C)[C@@]1(O)C(=O)CO` [DEXAMETHASONE]: the inhibition in vivo at 1 mg/kg was 33%.

In the next experiment the test system is Mus musculus. Nature of the experiment: Lymphocyte percentage in zymosan-induced Swiss mouse peritoneal fluid at 100 mg/kg, po.
Settings: not given
Take `CCOC(=O)c1cnn(CC(O)c2ccccc2)c1NC(=O)Nc1cccc(F)c1` (stereo not given): the % lymphocytes at 100 mg/kg was determined as 28%.

The subject of another experiment is Neutrophil. The experiment can be described thus: Inhibition of fMLP-induced neutrophil chemotaxis after 45 mins by Boyden chamber assay. The experiment is classed as functional, cell-based. Conditions: Homo sapiens. Put shortly: as §2
`CCOC(=O)c1cnn(CC(O)c2ccccc2)c1NC(=O)Nc1cccc(OC)c1` (stereo not given): the outcome was inactive.

As for `CCOC(=O)c1cnn(CC(O)c2ccccc2)c1NC(=O)Nc1ccc(Br)cc1` (stereo not given), the result was inactive.

For the molecule `CC(C)NC(=O)Nc1c(C#N)cnn1CC(O)c1ccccc1` (stereo not given), the result was inactive.

Regarding `CCOC(=O)c1cnn(CC(O)c2ccccc2)c1NC(=O)NCc1cccc(F)c1` (stereo not given), the result was inactive.

Consider `CC(C)NC(=O)Nc1c(C(=O)O)cnn1CC(O)c1ccccc1` (stereo not given), for which the outcome was inactive.

As for `CCOC(=O)c1cnn(CC(O)c2ccccc2)c1NC(=O)NCc1cccc(Cl)c1` (stereo not given), the result was inactive.

In the case of `N#Cc1cnn(CC(O)c2ccccc2)c1NC(=O)Nc1ccccc1` (stereo not given), the result was inactive.

Regarding `CCOC(=O)c1cnn(CC(O)c2ccccc2)c1NC(=O)NCc1cccc(Br)c1` (stereo not given), the result was inactive.

Turning to `CCOC(=O)c1cnn(CC(O)c2ccccc2)c1NC(=O)Nc1cccc(Br)c1` (stereo not given), the result was inactive.

With `CCOC(=O)c1cnn(CC(O)c2ccccc2)c1NC(=O)Nc1ccc(Cl)cc1` (stereo not given), the result was inactive.

Consider `CCOC(=O)c1cnn(CC(O)c2ccccc2)c1NC(=O)N1CCN(C)CC1` (stereo not given), for which the outcome was inactive.

`CCOC(=O)c1cnn(CC(O)c2ccccc2)c1NC(=O)NCc1ccccc1Cl` (stereo not given): the result was inactive.

For `CCOC(=O)c1cnn(CC(O)c2ccccc2)c1NC(=O)NCc1ccc(F)cc1` (stereo not given), the result was inactive.

As for `CCOC(=O)c1cnn(CC(O)c2ccccc2)c1NC(=O)NCc1ccc(Cl)cc1` (stereo not given), the outcome was inactive.

Regarding `CCOC(=O)c1cnn(CC(O)c2ccccc2)c1NC(=O)Nc1cccc(F)c1` (stereo not given), the outcome was inactive.

Another experiment concerns Mus musculus. Nature of the experiment: Percentage of lymphocytes in zymosan-induced Swiss mouse peritoneal fluid at 1 mg/kg, po.
Settings: not given
Take `C[C@@H]1C[C@H]2[C@@H]3CCC4=CC(=O)C=C[C@]4(C)[C@@]3(F)[C@@H](O)C[C@]2(C)[C@@]1(O)C(=O)CO` [DEXAMETHASONE]: the % lymphocytes at 1 mg/kg stood at 44%.

The next experiment deals with Neutrophil. The experiment can be described thus: Cytotoxicity against human neutrophils assessed as viable cells after 2 hrs. The experiment is classed as functional. Also on record: concentration or dose not given beside the values.
Settings: not given
Put shortly: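 Human neutrophils (2 × 10⁶/mL) from healthy donors were incubated 2 h at 37 °C under CO₂ in HBSS:PBS (3:1) with 1 mg/mL BSA, with compounds. Membrane integrity was read by fluorescein diacetate/ethidium bromide staining for 10 min at room temperature, under UV dark-field microscopy. Green cells were scored viable; red nuclei were scored necrotic.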
In the case of `CCOC(=O)c1cnn(CC(O)c2ccccc2)c1NC(=O)Nc1cccc(OC)c1` (stereo not given), the Activity is 90%.

`CCOC(=O)c1cnn(CC(O)c2ccccc2)c1NC(=O)Nc1ccc(Br)cc1` (stereo not given): the Activity amounted to 90%.

Turning to `CC(C)NC(=O)Nc1c(C#N)cnn1CC(O)c1ccccc1` (stereo not given), the Activity came to 90%.

With `CCOC(=O)c1cnn(CC(O)c2ccccc2)c1NC(=O)NCc1cccc(F)c1` (stereo not given), the Activity is recorded as 90%.

As to `CC(C)NC(=O)Nc1c(C(=O)O)cnn1CC(O)c1ccccc1` (stereo not given), the Activity amounted to 90%.

Take `CCOC(=O)c1cnn(CC(O)c2ccccc2)c1NC(=O)NCc1cccc(Cl)c1` (stereo not given): the Activity is given as 90%.

Take `N#Cc1cnn(CC(O)c2ccccc2)c1NC(=O)Nc1ccccc1` (stereo not given): the Activity is listed as 90%.

As for `CCOC(=O)c1cnn(CC(O)c2ccccc2)c1NC(=O)NCc1cccc(Br)c1` (stereo not given), the Activity is 90%.

With `CCOC(=O)c1cnn(CC(O)c2ccccc2)c1NC(=O)Nc1cccc(Br)c1` (stereo not given), the Activity was found to be 90%.

For the molecule `CCOC(=O)c1cnn(CC(O)c2ccccc2)c1NC(=O)Nc1ccc(Cl)cc1` (stereo not given), the Activity is 90%.

`CCOC(=O)c1cnn(CC(O)c2ccccc2)c1NC(=O)N1CCN(C)CC1` (stereo not given): the Activity is reported as 90%.

Turning to `CCOC(=O)c1cnn(CC(O)c2ccccc2)c1NC(=O)NCc1ccccc1Cl` (stereo not given), the Activity is 90%.

Take `CCOC(=O)c1cnn(CC(O)c2ccccc2)c1NC(=O)NCc1ccc(F)cc1` (stereo not given): the Activity stood at 90%.

As for `CCOC(=O)c1cnn(CC(O)c2ccccc2)c1NC(=O)NCc1ccc(Cl)cc1` (stereo not given), the Activity amounted to 90%.

For the molecule `CCOC(=O)c1cnn(CC(O)c2ccccc2)c1NC(=O)Nc1cccc(F)c1` (stereo not given), the Activity was determined as 90%.

The next experiment relates to Mus musculus. Nature of the experiment: Percentage of monocytes in zymosan-induced Swiss mouse peritoneal fluid at 1 mg/kg, po.
Settings: not given
Take `C[C@@H]1C[C@H]2[C@@H]3CCC4=CC(=O)C=C[C@]4(C)[C@@]3(F)[C@@H](O)C[C@]2(C)[C@@]1(O)C(=O)CO` [DEXAMETHASONE]: the % monocytes at 1 mg/kg was found to be 14%.
